Laboratory results reported in ChEMBL document CHEMBL2176933 (J Med Chem, 2012).

Legend:
[1] = Clearance in human hepatocytes; type: ADME, cell-based, Liver, Hepatocyte
Outline: (§1)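 Metabolic stability determined in vitro in cryopreserved hepatocytes, human and rat.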

[2] = biological target: T1, Dual specificity protein kinase TTK (Homo sapiens) (UniProt P33981); experiment: Inhibition of TTK at 1 uM
T1 sequence (whole entry): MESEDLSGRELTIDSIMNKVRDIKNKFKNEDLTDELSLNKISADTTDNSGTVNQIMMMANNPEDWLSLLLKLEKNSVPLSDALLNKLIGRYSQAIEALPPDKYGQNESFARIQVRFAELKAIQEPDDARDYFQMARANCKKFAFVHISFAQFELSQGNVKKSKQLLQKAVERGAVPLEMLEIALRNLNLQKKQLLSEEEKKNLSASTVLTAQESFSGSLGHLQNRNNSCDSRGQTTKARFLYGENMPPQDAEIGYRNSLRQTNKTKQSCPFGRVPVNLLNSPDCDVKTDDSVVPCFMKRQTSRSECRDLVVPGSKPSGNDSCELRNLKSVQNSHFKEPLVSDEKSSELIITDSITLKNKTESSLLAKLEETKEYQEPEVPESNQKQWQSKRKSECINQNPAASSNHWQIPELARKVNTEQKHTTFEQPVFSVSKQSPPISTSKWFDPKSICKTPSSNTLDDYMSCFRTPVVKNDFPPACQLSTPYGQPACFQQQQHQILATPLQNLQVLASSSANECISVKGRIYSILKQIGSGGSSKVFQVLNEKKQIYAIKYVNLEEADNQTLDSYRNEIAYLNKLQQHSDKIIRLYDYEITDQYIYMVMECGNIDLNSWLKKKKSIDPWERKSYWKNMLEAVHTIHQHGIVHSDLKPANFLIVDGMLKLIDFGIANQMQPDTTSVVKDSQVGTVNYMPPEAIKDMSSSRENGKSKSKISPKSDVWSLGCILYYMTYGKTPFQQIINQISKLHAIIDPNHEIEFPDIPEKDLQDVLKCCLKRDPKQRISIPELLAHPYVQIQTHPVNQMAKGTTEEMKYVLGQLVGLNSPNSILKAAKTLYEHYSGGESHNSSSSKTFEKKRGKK
Outline: (§2)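 Percent inhibition of TTK activity measured at 0.1 μM and 1 μM in a kinase selectivity profiling panel.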

PBL = experiment: Genotoxicity in human PBL assessed as induction of micronuclei formation; type: toxicity, cell-based
[3] = Selectivity ratio of Ki for JAK2 to Ki for LRRK2
Outline: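 Ratio computed as JAK2 Ki divided by LRRK2 Ki, both from biochemical assays.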

Mus musculus [4] = species on record: Mus musculus; experiment: Genotoxicity in mouse by micronucleus study; type: toxicity, organism-based; details: in vivo
[5] = Selectivity ratio of Ki for TTK to Ki for LRRK2
Outline: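 Ratio computed as TTK Ki, from a Lanthascreen assay, divided by LRRK2 Ki from the biochemical assay.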

MDR1 (human) = experiment: Apparent permeability from apical to basolateral side of MDCK cells expressing human MDR1; type: ADME, cell-based, Canis lupus familiaris; details: dog
Outline: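 Transport measured in an MDCK cell line transfected with human P-gp (MDR1); apical-to-basolateral and basolateral-to-apical permeability determined; efflux ratio taken as (B−A)/(A−B).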

MDCK = experiment: Efflux ratio of permeability from basolateral to apical over apical to basolateral side in MDCK cells expressing human MDR1; details: dog
[6] = biological target: T1, Dual specificity protein kinase TTK (Homo sapiens); experiment: Inhibition of TTK at 0.1 uM; outline: as §2
[7] = biological target: T2, Dual specificity protein kinase TTK (Homo sapiens, UniProt P33981); experiment: Inhibition of TTK
T2 sequence (P33981 whole entry): T1 sequence (whole entry)
Outline: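 TTK Ki determined in a Lanthascreen biochemical assay.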

[8] = Plasma protein binding in rat; type: ADME, cell-free; details: read-out: PPB (converted)
Outline: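 Plasma protein binding measured in vitro in rat plasma; used to convert total clearance to unbound clearance and total to unbound plasma levels.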

[9] = biological target: T3, Leucine-rich repeat serine/threonine-protein kinase 2 (Homo sapiens, UniProt Q5S007); experiment: Inhibition of LRRK2 using FAM-LRRKtide as substrate after 120 mins by microfluidic capillary electrophoresis assay
[10] = Clearance in rat hepatocytes; type: ADME, cell-based, Liver, Hepatocyte; outline: as §1
[11] = biological target: T3, Leucine-rich repeat serine/threonine-protein kinase 2; experiment: Inhibition of autophosphorylation of LRRK2 in human HEK293 cells; type: cell-based
Nucleic Acid = experiment: Ratio of drug level CSF to unbound drug level in plasma in cynomolgus monkey at 10 to 65 mg/kg, po administered for 7 days; type: ADME, organism-based, Macaca fascicularis; parameters: dose 10-65 mg/kg, route oral; details: in vivo, 168 h
Outline: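 Cynomolgus monkeys in a 7-day repeat-dose toxicity study at 10, 25 and 65 mg/kg. Terminal CSF and plasma levels were taken 24 h after the last dose on day 7. Plasma drug was converted to unbound using in vitro plasma protein binding, and the ratio is expressed as CSF over unbound plasma.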

Rattus norvegicus [12] = experiment: Unbound plasma AUC (0 to 24 hrs) in Sprague-Dawley rat at 100 mg/kg, po qd for 2 days; type: ADME, organism-based; parameters: dose 100 mg/kg, route oral; details: in vivo
[13] = Ratio of unbound drug level in brain to plasma in cynomolgus monkey at 10 to 65 mg/kg, po administered for 7 days; type: ADME, organism-based, Macaca fascicularis; parameters: dose 10-65 mg/kg, route oral; details: brain and plasma (unbound)
Outline: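 Cynomolgus monkeys in a 7-day repeat-dose toxicity study at 10, 25 and 65 mg/kg. Terminal brain and CSF levels were taken 24 h after the day-7 dose. Total brain/plasma levels were converted to an unbound brain/unbound plasma ratio using in vitro plasma and brain protein binding values.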

Rattus norvegicus [14] = experiment: Toxicity in Sprague-Dawley rat assessed as mortality at 10 to 100 mg/kg, po administered for 7 days; type: organism-based; parameters: dose 10-100 mg/kg, route oral; details: in vivo, 168 h
Rattus norvegicus [15] = experiment: Unbound plasma AUC (0 to 24 hrs) in Sprague-Dawley rat at 50 mg/kg, po administered for 7 days; type: ADME, organism-based; parameters: dose 50 mg/kg, route oral; details: in vivo
Cynomolgus monkey [16] = experiment: Unbound plasma AUC (0 to 24 hrs) in cynomolgus monkey at 65 mg/kg, po administered for 7 days; type: ADME, organism-based, Macaca fascicularis; parameters: dose 65 mg/kg, route oral; details: in vivo
Rattus norvegicus [17] = experiment: Genotoxicity in Sprague-Dawley rat assessed as micronucleated polychromatic erythrocytes in bone marrow at 100 mg/kg, po qd for 2 days; type: toxicity, organism-based; parameters: dose 100 mg/kg, route oral; details: in vivo, 48 h
Cynomolgus monkey [18] = experiment: Unbound plasma AUC (0 to 24 hrs) in cynomolgus monkey at 10 mg/kg, po administered for 7 days; type: ADME, organism-based, Macaca fascicularis; parameters: dose 10 mg/kg, route oral; details: in vivo
Mus musculus [19] = experiment: Inhibition of LRRK2 G2019S mutant phosphorylation at Ser1292 in ip dosed BAC transgenic mouse brain after 1 to 24 hrs; type: functional, organism-based
Outline: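 Single ip injection of 10 or 50 mg/kg in BAC transgenic mice expressing human G2019S LRRK2. Hippocampus collected at 1, 2.5 or 6 h post-dose (n = 3/dose). pSer1292 LRRK2 and compound concentration measured in brain. Percent inhibition normalised to vehicle-dosed mice (n = 3), with a direct inhibition model fitted to the data.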

[20] = Plasma protein binding in cynomolgus monkey; type: ADME, cell-free, Macaca fascicularis; details: read-out: PPB (converted)
[21] = biological target: ALK tyrosine kinase receptor (Homo sapiens) (UniProt Q9UM73); experiment: Inhibition of ALK at 0.1 uM
Outline: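 Percent inhibition measured in a commercial kinase selectivity profiling panel, with compound tested at a single concentration of 0.1 μM.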

Rattus norvegicus [22] = experiment: Unbound plasma AUC (0 to 24 hrs) in Sprague-Dawley rat at 10 mg/kg, po administered for 7 days; type: ADME, organism-based; parameters: dose 10 mg/kg, route oral; details: in vivo
[23] = biological target: T3, Leucine-rich repeat serine/threonine-protein kinase 2; details: 0.1 uM
Cynomolgus monkey [24] = experiment: Unbound plasma AUC (0 to 24 hrs) in cynomolgus monkey at 25 mg/kg, po administered for 7 days; type: ADME, organism-based, Macaca fascicularis; parameters: dose 25 mg/kg, route oral; details: in vivo
[25] = biological target: 5-hydroxytryptamine receptor 2B (Homo sapiens) (UniProt P41595); experiment: Inhibition of recombinant human 5HT2B receptor expressed in CHO cells at 10 uM; type: cell-based
Rattus norvegicus [26] = experiment: Unbound plasma AUC (0 to 24 hrs) in Sprague-Dawley rat at 100 mg/kg, po administered for 7 days; type: ADME, organism-based; parameters: dose 100 mg/kg, route oral; details: in vivo
Mus musculus [27] = experiment: Inhibition of LRRK2 G2019S mutant phosphorylation at Ser1292 in po dosed BAC transgenic mouse brain after 1 to 24 hrs; type: functional, organism-based
Outline: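 Single oral dose of 15 or 50 mg/kg in G2019S human LRRK2 BAC transgenic mice. Hippocampus sampled at 1, 3, 6 and 12 h (n = 4/dose) and at 24 h (n = 1) to measure pSer1292 LRRK2 and brain compound levels. Inhibition expressed relative to vehicle-dosed mice (n = 3), with a direct inhibition PK/PD model fitted.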

[28] = Solubility of the compound; type: physicochemical
Cytochrome P450 1A2 = biological target: T4, Cytochrome P450 1A2 (Homo sapiens, UniProt P05177); experiment: Time dependent inhibition of CYP1A2; type: ADME
T4 sequence (P05177 whole entry): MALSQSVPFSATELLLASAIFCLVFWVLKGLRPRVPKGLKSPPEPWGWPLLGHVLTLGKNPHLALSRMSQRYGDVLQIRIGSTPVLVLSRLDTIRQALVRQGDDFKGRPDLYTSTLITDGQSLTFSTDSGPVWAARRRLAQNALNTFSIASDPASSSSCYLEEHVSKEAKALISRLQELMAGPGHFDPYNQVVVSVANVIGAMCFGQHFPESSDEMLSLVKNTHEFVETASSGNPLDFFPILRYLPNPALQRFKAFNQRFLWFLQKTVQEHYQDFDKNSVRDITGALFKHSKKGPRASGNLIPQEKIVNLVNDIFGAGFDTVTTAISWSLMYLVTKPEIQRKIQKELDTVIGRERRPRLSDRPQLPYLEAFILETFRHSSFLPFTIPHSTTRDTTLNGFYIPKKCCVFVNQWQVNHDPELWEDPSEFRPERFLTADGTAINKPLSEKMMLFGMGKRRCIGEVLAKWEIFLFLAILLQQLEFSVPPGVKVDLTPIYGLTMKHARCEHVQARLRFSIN

T3 sequence (Q5S007 whole entry): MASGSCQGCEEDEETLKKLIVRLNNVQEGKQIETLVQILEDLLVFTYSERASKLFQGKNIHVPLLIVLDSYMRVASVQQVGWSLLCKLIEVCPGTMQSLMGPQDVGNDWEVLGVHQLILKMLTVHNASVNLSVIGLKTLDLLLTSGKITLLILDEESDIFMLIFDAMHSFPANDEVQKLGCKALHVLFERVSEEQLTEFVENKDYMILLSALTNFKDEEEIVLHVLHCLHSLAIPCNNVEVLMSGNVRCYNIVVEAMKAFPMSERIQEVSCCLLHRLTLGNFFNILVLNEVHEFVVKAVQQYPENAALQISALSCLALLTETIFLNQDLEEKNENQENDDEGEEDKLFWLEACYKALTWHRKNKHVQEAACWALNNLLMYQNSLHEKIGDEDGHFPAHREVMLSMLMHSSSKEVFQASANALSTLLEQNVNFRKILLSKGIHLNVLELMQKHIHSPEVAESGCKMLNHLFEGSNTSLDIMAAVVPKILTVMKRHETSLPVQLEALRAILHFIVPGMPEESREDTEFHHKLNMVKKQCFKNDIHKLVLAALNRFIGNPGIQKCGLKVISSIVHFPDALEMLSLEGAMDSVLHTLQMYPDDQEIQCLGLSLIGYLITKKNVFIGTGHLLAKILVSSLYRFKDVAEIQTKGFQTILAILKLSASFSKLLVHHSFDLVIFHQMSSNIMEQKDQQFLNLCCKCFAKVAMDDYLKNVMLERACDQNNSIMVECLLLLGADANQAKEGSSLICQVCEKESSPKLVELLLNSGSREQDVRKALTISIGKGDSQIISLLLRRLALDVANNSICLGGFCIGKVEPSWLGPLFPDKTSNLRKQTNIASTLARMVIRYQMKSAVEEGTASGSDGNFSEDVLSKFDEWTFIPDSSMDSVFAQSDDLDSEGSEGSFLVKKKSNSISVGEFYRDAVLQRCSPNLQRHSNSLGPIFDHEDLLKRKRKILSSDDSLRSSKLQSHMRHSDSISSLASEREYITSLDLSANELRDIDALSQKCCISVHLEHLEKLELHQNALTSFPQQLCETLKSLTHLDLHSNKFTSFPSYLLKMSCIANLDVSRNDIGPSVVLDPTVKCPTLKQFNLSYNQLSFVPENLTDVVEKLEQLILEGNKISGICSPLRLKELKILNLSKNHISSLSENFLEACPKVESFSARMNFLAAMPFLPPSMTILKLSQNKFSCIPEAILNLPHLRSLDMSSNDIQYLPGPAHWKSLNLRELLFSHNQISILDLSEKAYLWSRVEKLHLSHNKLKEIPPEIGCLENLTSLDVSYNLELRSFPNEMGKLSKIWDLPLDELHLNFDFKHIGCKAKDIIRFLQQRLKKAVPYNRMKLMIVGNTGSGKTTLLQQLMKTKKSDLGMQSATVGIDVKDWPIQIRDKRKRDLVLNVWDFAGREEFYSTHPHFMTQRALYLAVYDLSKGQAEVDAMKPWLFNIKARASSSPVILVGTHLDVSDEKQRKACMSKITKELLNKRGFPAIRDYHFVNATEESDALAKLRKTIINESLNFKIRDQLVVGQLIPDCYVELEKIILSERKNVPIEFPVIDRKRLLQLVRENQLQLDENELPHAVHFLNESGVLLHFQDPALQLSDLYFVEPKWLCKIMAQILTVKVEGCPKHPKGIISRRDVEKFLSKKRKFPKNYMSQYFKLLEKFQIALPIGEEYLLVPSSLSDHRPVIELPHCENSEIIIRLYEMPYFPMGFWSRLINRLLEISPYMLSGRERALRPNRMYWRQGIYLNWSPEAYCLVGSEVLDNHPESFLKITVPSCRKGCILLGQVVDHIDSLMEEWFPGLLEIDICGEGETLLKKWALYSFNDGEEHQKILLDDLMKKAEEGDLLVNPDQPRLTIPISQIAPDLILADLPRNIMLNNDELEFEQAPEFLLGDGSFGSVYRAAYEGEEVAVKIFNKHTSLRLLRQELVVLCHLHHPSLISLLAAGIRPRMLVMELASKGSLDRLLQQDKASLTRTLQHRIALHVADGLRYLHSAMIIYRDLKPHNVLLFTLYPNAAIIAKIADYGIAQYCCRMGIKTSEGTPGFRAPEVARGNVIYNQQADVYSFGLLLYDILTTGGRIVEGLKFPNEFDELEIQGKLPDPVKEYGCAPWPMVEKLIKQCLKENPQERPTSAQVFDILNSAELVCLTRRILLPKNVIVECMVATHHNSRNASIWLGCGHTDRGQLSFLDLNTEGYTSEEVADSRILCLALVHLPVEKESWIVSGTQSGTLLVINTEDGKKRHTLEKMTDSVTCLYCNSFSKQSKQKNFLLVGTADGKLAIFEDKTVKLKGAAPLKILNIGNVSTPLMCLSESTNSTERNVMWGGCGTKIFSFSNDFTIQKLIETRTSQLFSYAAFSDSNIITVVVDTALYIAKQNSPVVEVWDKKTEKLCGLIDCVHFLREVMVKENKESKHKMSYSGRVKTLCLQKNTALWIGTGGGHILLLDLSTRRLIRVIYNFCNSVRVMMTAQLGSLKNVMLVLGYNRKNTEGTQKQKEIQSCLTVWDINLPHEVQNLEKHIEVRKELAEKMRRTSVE
Sequence of ALK tyrosine kinase receptor (Homo sapiens) (Q9UM73 19-1620 limits assumed): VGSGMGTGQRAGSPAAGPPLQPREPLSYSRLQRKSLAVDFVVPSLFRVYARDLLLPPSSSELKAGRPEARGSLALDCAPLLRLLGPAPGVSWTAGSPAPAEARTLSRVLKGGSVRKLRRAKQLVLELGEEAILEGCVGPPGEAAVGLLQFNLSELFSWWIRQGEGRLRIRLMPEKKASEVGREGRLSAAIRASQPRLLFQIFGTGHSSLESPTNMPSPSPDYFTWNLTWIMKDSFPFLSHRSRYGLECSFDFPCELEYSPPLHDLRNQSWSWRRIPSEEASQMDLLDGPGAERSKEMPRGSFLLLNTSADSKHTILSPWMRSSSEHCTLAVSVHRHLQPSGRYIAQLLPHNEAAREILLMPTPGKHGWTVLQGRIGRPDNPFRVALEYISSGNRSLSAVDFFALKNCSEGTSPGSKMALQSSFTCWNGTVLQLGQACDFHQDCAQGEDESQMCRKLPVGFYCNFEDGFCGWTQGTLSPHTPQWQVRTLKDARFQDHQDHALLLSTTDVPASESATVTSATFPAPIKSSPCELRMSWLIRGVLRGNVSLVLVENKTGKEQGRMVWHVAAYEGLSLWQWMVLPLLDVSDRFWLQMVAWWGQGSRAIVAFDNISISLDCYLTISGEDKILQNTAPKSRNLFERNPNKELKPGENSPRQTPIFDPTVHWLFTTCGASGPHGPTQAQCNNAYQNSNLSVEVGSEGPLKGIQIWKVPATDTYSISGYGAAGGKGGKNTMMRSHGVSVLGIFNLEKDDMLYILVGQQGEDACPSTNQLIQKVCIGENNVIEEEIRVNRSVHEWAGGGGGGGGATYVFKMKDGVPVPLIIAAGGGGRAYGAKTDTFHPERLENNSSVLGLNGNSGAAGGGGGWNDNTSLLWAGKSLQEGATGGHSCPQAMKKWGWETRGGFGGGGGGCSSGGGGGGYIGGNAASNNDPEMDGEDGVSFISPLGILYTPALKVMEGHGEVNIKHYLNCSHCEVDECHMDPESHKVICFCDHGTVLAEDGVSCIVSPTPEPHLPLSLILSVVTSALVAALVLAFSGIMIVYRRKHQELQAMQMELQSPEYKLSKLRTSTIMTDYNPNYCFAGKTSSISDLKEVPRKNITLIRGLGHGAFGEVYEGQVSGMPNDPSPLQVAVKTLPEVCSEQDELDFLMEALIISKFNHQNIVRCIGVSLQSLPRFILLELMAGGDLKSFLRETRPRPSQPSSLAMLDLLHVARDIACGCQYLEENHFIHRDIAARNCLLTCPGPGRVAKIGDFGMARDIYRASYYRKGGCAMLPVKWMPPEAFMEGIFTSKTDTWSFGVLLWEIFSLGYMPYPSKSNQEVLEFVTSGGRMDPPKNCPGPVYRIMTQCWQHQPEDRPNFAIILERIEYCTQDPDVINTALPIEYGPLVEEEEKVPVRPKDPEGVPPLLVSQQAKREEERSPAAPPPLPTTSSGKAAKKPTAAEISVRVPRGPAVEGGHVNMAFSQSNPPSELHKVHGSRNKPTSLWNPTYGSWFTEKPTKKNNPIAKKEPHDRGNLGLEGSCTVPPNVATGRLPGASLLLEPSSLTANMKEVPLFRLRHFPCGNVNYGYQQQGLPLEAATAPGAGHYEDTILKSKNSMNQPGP
Sequence of 5-hydroxytryptamine receptor 2B (Homo sapiens) (P41595 whole entry): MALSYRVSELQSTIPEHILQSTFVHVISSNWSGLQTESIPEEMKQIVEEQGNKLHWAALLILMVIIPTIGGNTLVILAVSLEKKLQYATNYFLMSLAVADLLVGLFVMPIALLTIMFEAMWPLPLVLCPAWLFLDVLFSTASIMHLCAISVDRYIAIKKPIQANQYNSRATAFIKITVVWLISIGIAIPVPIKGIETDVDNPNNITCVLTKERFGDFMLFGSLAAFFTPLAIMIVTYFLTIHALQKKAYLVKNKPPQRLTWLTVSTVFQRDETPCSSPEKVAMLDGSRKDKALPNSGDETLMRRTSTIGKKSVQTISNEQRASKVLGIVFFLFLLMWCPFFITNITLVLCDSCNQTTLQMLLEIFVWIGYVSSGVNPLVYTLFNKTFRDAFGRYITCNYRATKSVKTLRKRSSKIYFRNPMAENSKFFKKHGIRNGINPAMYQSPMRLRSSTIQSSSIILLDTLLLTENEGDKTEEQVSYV

Question: Which results are given for `CNc1nc(Nc2ccc(C(=O)N3CCOCC3)cc2OC)ncc1C(F)(F)F`?
Answer: CLhep predicted [1]: 1.8 mL/min/kg; inhibition [2]: 98%; Activity (PBL): Toxic; Ratio Ki [3]: > 1930; Activity (Mus musculus [4]): Toxic; Ratio Ki [5]: 13; Papp A→B (MDR1 (human)): 18.2 ×10⁻⁶ cm/s; Ratio (MDCK): 1.2; inhibition [6]: 55%; Ki [7]: 25 nM; fraction unbound [8]: 0.137; Ki [9]: 2 nM; CLhep predicted [10]: 7.6 mL/min/kg; IC50 [11]: 9 nM

Question: For `CCNc1nc(Nc2cc(F)c(C(=O)N3CCOCC3)cc2OC)ncc1C(F)(F)F`, which CLhep predicted [1] is on record?
Answer: Its CLhep predicted is 3.2 mL/min/kg.

Question: And the Ratio (Nucleic Acid)?
Answer: Its Ratio is 0.82.

Question: What about the Ratio Ki [3] of the same compound?
Answer: Its Ratio Ki is over 3200.

Question: And the Ratio Ki [5]?
Answer: Its Ratio Ki is 53.

Question: What about the fAUC (Rattus norvegicus [12]) of the same compound?
Answer: Its fAUC is 5.95 µM·h.

Question: And the Papp A→B (MDR1 (human))?
Answer: Its Papp A→B is 10.4 ×10⁻⁶ cm/s.

Question: What about the Ratio (MDCK) of the same compound?
Answer: The Ratio was 0.9.

Question: What about the Kp uu at 168 h [13] of the same compound?
Answer: The Kp uu at 168 h was 0.6.

Question: What about the Activity (Rattus norvegicus [14]) of the same compound?
Answer: Its Activity is “Non-toxic”.

Question: And the fAUC (Rattus norvegicus [15])?
Answer: The fAUC was 3.9 µM·h.

Question: And the inhibition [6]?
Answer: Its inhibition is over 65%.

Question: And the fAUC (Cynomolgus monkey [16])?
Answer: Its fAUC is 7.8 µM·h.

Question: What about the Activity (Rattus norvegicus [17]) of the same compound?
Answer: Its Activity is “Non-toxic”.

Question: What about the fAUC (Cynomolgus monkey [18]) of the same compound?
Answer: The fAUC was 0.8 µM·h.

Question: And the inhibition (Mus musculus [19])?
Answer: Its inhibition is “Dose-dependent effect”.

Question: And the fraction unbound [20]?
Answer: Its fraction unbound is 0.055.

Question: What about the inhibition [21] of the same compound?
Answer: The inhibition was over 65%.

Question: What about the fAUC (Rattus norvegicus [22]) of the same compound?
Answer: Its fAUC is 0.8 µM·h.

Question: And the fraction unbound [8]?
Answer: Its fraction unbound is 0.034.

Question: What about the inhibition [23] of the same compound?
Answer: The inhibition was over 65%.

Question: What about the Ki [9] of the same compound?
Answer: The Ki was 1 nM.

Question: And the fAUC (Cynomolgus monkey [24])?
Answer: The fAUC was 3.1 µM·h.

Question: What about the inhibition [25] of the same compound?
Answer: The inhibition was over 70%.

Question: What about the fAUC (Rattus norvegicus [26]) of the same compound?
Answer: Its fAUC is 4.7 µM·h.

Question: And the CLhep predicted [10]?
Answer: Its CLhep predicted is 14 mL/min/kg.

Question: And the IC50 [11]?
Answer: The IC50 was 9 nM.

Question: What about the inhibition (Mus musculus [27]) of the same compound?
Answer: The inhibition was “Dose-dependent effect”.

Question: What does the source list for `CNc1nc(Nc2ccc(-c3nnnn3C)cc2Cl)ncc1C(F)(F)F`?
Answer: Ratio Ki [5]: 3.3; Ratio (MDCK): 0.7; solubility [28]: Insoluble; Ki [9]: 8 nM; inhibition (INH) (Cytochrome P450 1A2): Active; IC50 [11]: 100 nM
